Sampled rows, rich in hits. Any-hit rate of the full collection: about 3%.
SENP8 block-1 = SENP8 (human) protease inhibition | AID 602440 | inhibition, % at 20 µM | recombinant SENP8, Nedd8 substrate fluorescence | 360,000 tested, 0.64% active; in the data active = inhibition mostly above about 40%, no sharp cut-off; inactive = mostly below about 27%
SENP6 block = inhibitors of human SENP6 protease | Q9GZR1 | Recombinant SENP6 catalytic domain, aminoluciferin luminescence | inhibition, % at 10 µM | 330,000 tested, 1.8% active;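 active = inhibition above about 50% at the single tested dose, limit read from the data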
SENP8 block-2 = SENP8 protease inhibition | inhibition, % at 10 µM | 330,000 tested, 1.2% active | purified SENP8, Z-RLRGG-aminoluciferin cleavage, luminescence; in the data active = inhibition above about 50%
Apaf-1 inh = blocks human Apaf-1 apoptosome activity. O14727. reconstituted apoptosome caspase-3 activity, DEVD-Rh110 fluorescence. inhibition, % at 20 µM. 330,000 tested, 0.71% active. AID 489030; active = inhibition of at least 40% at 20 µM
Target sequence (O14727 whole entry, looked up): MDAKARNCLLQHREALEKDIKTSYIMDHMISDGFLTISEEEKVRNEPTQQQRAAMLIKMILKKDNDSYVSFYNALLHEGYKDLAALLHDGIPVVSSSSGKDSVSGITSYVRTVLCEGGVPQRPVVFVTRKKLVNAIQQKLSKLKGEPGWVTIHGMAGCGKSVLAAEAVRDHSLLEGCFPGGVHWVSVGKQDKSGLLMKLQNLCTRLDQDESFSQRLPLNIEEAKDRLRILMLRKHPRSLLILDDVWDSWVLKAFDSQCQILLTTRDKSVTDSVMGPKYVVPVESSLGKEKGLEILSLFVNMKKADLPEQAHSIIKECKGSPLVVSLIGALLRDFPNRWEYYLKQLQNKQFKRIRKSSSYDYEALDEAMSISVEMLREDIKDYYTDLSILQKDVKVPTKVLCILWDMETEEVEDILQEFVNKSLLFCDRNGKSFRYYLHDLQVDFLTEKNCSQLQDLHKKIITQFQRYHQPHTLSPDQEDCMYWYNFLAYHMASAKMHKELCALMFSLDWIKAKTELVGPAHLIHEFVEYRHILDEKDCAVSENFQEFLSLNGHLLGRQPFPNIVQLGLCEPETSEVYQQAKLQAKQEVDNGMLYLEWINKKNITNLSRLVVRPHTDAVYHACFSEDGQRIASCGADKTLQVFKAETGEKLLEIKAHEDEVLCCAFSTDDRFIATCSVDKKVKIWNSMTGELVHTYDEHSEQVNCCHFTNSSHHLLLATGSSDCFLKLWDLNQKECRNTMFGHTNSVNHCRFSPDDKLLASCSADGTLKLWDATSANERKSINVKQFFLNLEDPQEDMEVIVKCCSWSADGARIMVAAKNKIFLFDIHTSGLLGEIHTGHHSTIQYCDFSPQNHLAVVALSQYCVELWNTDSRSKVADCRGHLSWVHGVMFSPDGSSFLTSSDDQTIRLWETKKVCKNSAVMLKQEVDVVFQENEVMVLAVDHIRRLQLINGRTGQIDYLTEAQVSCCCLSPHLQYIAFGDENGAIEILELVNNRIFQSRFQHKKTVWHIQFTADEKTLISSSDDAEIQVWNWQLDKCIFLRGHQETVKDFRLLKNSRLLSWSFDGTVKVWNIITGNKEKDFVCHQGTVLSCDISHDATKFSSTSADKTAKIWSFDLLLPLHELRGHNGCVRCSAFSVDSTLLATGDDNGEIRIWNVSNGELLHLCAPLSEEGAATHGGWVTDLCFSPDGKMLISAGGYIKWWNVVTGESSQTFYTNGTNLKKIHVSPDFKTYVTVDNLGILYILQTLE
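detection = Rh110 fluorescence intensity | test system = biochemical Apaf-1 apoptosome reconstitution | also added = cytochrome c and DEVD-Rh110 substrate | schedule = 30 min plus 50 min, RT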
UBC13 inh = human UBC13 polyubiquitination inhibition; P61088; UBC13 polyubiquitin chain formation, TR-FRET; inhibition, % at 20 µM; 330,000 tested, 0.47% active; AID 485273; in the data active = inhibition above about 45%, passing the limit was not always enough
SENP7 inh = inhibitors of human SENP7 protease | recombinant SENP7, Z-RLRGG-aminoluciferin luminescence, 40 min | inhibition, % at 5 µM | 330,000 tested, 1.5% active | AID 434973;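 active = inhibition above about 50% at the single test dose, limit read from the data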
SENP8 conf = human SENP8 inhibition, confirmed; shares compounds with SENP7 inh; Recombinant SENP8, Z-RLRGG-aminoluciferin luminescence, 60 min; inhibition, % at 12.5 µM; 6,200 tested, 40% active;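 active = mean inhibition across replicates above about 50%, limit read from the data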
SENP6 conf = human SENP6 inhibition, confirmed; shares compounds with SENP7 inh; recombinant SENP6, Z-RLRGG-aminoluciferin luminescence; inhibition, % at 12.5 µM; 6,200 tested, 58% active; AID 488915
SENP7 confirm = confirmation of human SENP7 protease inhibitors | shares compounds with SENP7 inh | recombinant SENP7, Z-RLRGG-aminoluciferin luminescence, 40 min | inhibition, % at 12.5 µM | 6,200 tested, 69% active | AID 488917
Casp3 select = caspase-3 inhibition (SENP selectivity assay). shares compounds with SENP7 inh. purified caspase-3, Z-DEVD-aminoluciferin luminescence, 60 min. inhibition, % at 12.5 µM. 6,200 tested, 60% active. AID 488918;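 active = mean inhibition above about 50%, limit read from the data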
SENP luc ctr = luminescence interference (SENP counter-screen). shares compounds with SENP7 inh. Pre-incubated SENP8/Z-RLRGG-aminoluciferin, luciferase luminescence interference. inhibition, % at 12.5 µM. 6,200 tested, 39% active;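 active = mean inhibition above about 50% when retested at one dose, limit read from the data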
A number is an active result.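 Rule for the calls, unless noted: active = mean inhibition above about 50% in the one-dose retest (limit read from the data); inactive = the rest.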

COc1ccc(-n2cc(C(=O)c3ccccc3O)cn2)cc1 was read as SENP8 block-1 inactive, SENP6 block 95.2, SENP8 block-2 94.0, Apaf-1 inh inactive, UBC13 inh inactive, SENP7 inh 99.7, SENP8 conf 96.1, SENP6 conf 98.5, SENP7 confirm 102.3, Casp3 select 96.0 and SENP luc ctr 94.9.
`O=C(c1cccs1)N1CCc2ccccc21` gave SENP8 block-1 inactive, SENP6 block 59.9, SENP8 block-2 inactive, Apaf-1 inh inactive, UBC13 inh inactive, SENP7 inh 61.3, SENP8 conf inactive, SENP6 conf inactive, SENP7 confirm 80.4, Casp3 select 75.6 and SENP luc ctr 59.1.
`CCC(=O)N1CCC1(C)C(=O)Nc1cnc2ccccc2c1` (stereo not given) gave SENP8 block-1 inactive.
For O=C(Nc1cccc(F)c1)c1ccc(-c2ccccc2Cl)o1 the results were SENP8 block-1 inactive, SENP6 block 54, SENP8 block-2 inactive, Apaf-1 inh inactive, UBC13 inh inactive, SENP7 inh inactive, SENP8 conf inactive, SENP6 conf inactive, SENP7 confirm 70, Casp3 select inactive and SENP luc ctr inactive.
`Cc1ccc2c(c1)COc1c3ccc(C(=O)N4CCOCC4)cc3nn1-2` gave SENP8 block-1 inactive, SENP6 block 71, SENP8 block-2 inactive, Apaf-1 inh inactive, UBC13 inh inactive, SENP7 inh 69, SENP8 conf 72, SENP6 conf 69, SENP7 confirm 90, Casp3 select 88 and SENP luc ctr 76.
`O=C(C(Br)=Cc1ccccc1)c1ccccc1` gave SENP8 block-1 inactive.
Screening CSCC[C@H](NC(=O)[C@@H]1CSC2c3ccccc3C(=O)N21)C(=O)NC1CCCC1 (stereo not given in full) returned SENP8 block-1 inactive, SENP6 block inactive, SENP8 block-2 inactive, Apaf-1 inh inactive, UBC13 inh inactive and SENP7 inh inactive.
Screening COC(=O)N/N=C/c1ccc(OC(=O)/C=C/c2ccco2)cc1 returned SENP8 block-1 inactive, SENP6 block inactive, SENP8 block-2 inactive, Apaf-1 inh inactive, UBC13 inh inactive and SENP7 inh inactive.
CCc1nc2ccc(C(=O)N3CCN(S(=O)(=O)CC)CC3)cn2c1N(CC)CCOC was read as SENP8 block-1 inactive.
`Nc1ccc2oc(-c3cccc(Br)c3)nc2c1` gave SENP8 block-1 inactive, SENP6 block 90, SENP8 block-2 82, Apaf-1 inh inactive, UBC13 inh inactive, SENP7 inh 90, SENP8 conf 58, SENP6 conf 82, SENP7 confirm 98, Casp3 select 74 and SENP luc ctr inactive.
Screening Cc1cc(C)c(C#N)c(SCC(=O)c2ccccc2)n1 returned SENP8 block-1 inactive, SENP6 block inactive, SENP8 block-2 inactive, Apaf-1 inh inactive, UBC13 inh inactive and SENP7 inh inactive.
Screening O=C(CC(c1cccs1)S(=O)(=O)c1ccccc1)c1ccc(F)cc1 (stereo not given) returned SENP8 block-1 inactive, SENP6 block 52.4, SENP8 block-2 inactive, Apaf-1 inh inactive, UBC13 inh inactive, SENP7 inh inactive, SENP8 conf inactive, SENP6 conf inactive, SENP7 confirm inactive, Casp3 select inactive and SENP luc ctr inactive.
For COc1ccc(C(=O)NN/C(=N/S(=O)(=O)c2ccc(C)cc2)c2ccccc2)cc1 the results were SENP8 block-1 inactive, SENP6 block 88, SENP8 block-2 54, Apaf-1 inh inactive, UBC13 inh inactive, SENP7 inh 78, SENP8 conf 69, SENP6 conf 64, SENP7 confirm 88, Casp3 select 70 and SENP luc ctr 73.
O=C(Nc1ccccn1)c1ccc2c(c1)OCO2 was read as SENP8 block-1 inactive, SENP6 block inactive, SENP8 block-2 52, Apaf-1 inh inactive, UBC13 inh inactive, SENP7 inh 73, SENP8 conf inactive, SENP6 conf 66, SENP7 confirm 92, Casp3 select 90 and SENP luc ctr 70.
For CC1CCN(c2ccc(-c3cccs3)nn2)CC1 the results were SENP8 block-1 inactive, SENP6 block 98.8, SENP8 block-2 94.0, Apaf-1 inh inactive, UBC13 inh inactive, SENP7 inh 96.1, SENP8 conf 63.9, SENP6 conf 96.5, SENP7 confirm 102.0, Casp3 select 94.5 and SENP luc ctr inactive.
`COCOCCn1cc(CN2CCS(=O)(=O)N(Cc3ccc(-c4ccc(Cl)c(Cl)c4)cc3)C(C(C)C)C2=O)nn1` (stereo not given) gave SENP8 block-1 inactive.
COc1ccc(Cc2c(-c3ccc(Cl)cc3)nc3cc(C)c(Br)c(C)n23)c(C)c1 was read as SENP8 block-1 inactive.
For CCN(CC)CCCN1C=C2C(=O)C(C)(OC(=O)CCC(=O)OC)C(=O)C=C2C=C1C1CC1 (stereo not given) the results were SENP8 block-1 inactive, SENP6 block inactive, SENP8 block-2 inactive, Apaf-1 inh inactive, UBC13 inh inactive and SENP7 inh inactive.
`c1ccc2sc(SCSc3nc4ccccc4s3)nc2c1` gave SENP8 block-1 inactive, SENP6 block inactive, SENP8 block-2 inactive, Apaf-1 inh inactive, UBC13 inh inactive and SENP7 inh inactive.
For COc1ccc(C(=O)N=c2sc3c(C)ccc(OC)c3n2C)cc1OC the results were SENP8 block-1 inactive, SENP6 block 84, SENP8 block-2 76, Apaf-1 inh inactive, UBC13 inh inactive, SENP7 inh 89, SENP8 conf inactive, SENP6 conf inactive, SENP7 confirm inactive, Casp3 select inactive and SENP luc ctr inactive.
Cc1cc(C(=O)Nc2nnc(C(F)(F)F)s2)no1 was read as SENP8 block-1 inactive, SENP6 block inactive, SENP8 block-2 inactive, Apaf-1 inh inactive, UBC13 inh inactive and SENP7 inh inactive.
`C=COC(=O)CSc1nc(-c2cccs2)ccc1C#N` gave SENP8 block-1 inactive, SENP6 block 57, SENP8 block-2 inactive, Apaf-1 inh inactive, UBC13 inh inactive, SENP7 inh inactive, SENP8 conf inactive, SENP6 conf 70, SENP7 confirm inactive, Casp3 select inactive and SENP luc ctr inactive.

Compound activity (PubChem)
